Assay results taken from ChEMBL document CHEMBL1153572, “Synthesis and antinociceptive activity of capsinoid derivatives” (Eur J Med Chem, 2009).

Assays:
[1] = test system: Mus musculus; experiment: Antinociceptive activity against acetic acid-induced writhing in sc dosed KM mouse for 30 mins; assay type: functional; conditions: 0.5 h
Method in brief: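 Mice, half male and half female, 8 per group, in cages at 23 ± 2 °C, 40–60% humidity and a 12 h light/dark cycle. Compounds were dissolved in 10% Tween-80 (aq) as twofold serial dilutions and given sc as a single 0.2 mL dose, with vehicle control. After 20 min, 0.2 mL of 0.7% acetic acid was given ip. Writhes were counted for 30 min. ED50 reported with 95% C.L.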

[2] = species on record: Mus musculus; experiment: Toxicity in KM mouse assessed as moderate pain producing potency for 30 mins by wiping test; assay type: organism-based; conditions: in vivo, 0.5 h
Method in brief: (§1)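 Eye-drop test. Twofold dilutions were dropped into the right eye, with vehicle in the left eye as control. Protective movements (scratching, wiping the eye with the foreleg) were counted for 30 min. Six animals per concentration, half male and half female. A dose–response curve was built from group means, and MPP was taken as the concentration giving 32 scratches.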

[3] = species on record: Mus musculus; experiment: Toxicity in KM mouse assessed as number of protective movements for 30 mins by wiping test; assay type: organism-based; conditions: in vivo, 0.5 h; method in brief: as §1
[4] = test system: Mus musculus; experiment: Antinociceptive activity against acetic acid-induced writhing in sc dosed KM mouse for 30 mins relative to indomethacin; assay type: functional
Method in brief: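 Writhing ED50 from sc dosing (8 mice per group, 10% Tween-80 vehicle, 0.7% acetic acid ip 20 min after dosing, writhes counted for 30 min) expressed as a potency ratio relative to indomethacin run in parallel.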

[5] = species on record: Mus musculus; experiment: Toxicity in KM mouse assessed as relative pungent potency for 30 mins by wiping test relative to capsaicin; assay type: organism-based; conditions: in vivo, 0.5 h
Method in brief: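 RPP was derived from MPP values read off the eye-drop dose–response curve (movements counted for 30 min, 6 animals per concentration). It was scaled to the pain-producing potency of capsaicin, set as 1000.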

Row | SMILES | ED50 [1] [mg/kg] | Activity [2] | Activity [3] | Ratio [4] | Activity [5]
1 | CCCCCCCCCC(=O)OCc1ccc(OCCCCCC)c(OC)c1 | 1.84 | Non-toxic | 11 | 5.89 | Non-toxic
2 | CCCCCCCCCC(=O)OCc1ccc(OCCCC)c(OC)c1 | 3.16 | Non-toxic | 8 | 3.19 | Non-toxic
3 | CCCCCCCCCC(=O)OCc1ccc(OCC)c(OC)c1 | 3.92 | Non-toxic | 4 | 2.57 | Non-toxic
4 | COc1cc(CNC(=O)CCCC/C=C/C(C)C)ccc1O [CAPSAICIN] | – | 0.099 mg/mL | – | – | –
5 | COc1ccc2c(c1)c(CC(=O)O)c(C)n2C(=O)c1ccc(Cl)cc1 [INDOMETHACIN] | – | – | – | 1 | –
6 | CCCCCCCC(=O)OCc1ccc(O)c(OC)c1 [VANILLYL CAPRYLATE] | 12.6 | Non-toxic | 28 | 0.8 | Non-toxic
7 | CCCCCCCCCC(=O)OCc1ccc(O)c(OC)c1 [VANILLYL DECANOATE] | 15.6 | Non-toxic | 25 | 0.65 | Non-toxic
8 | CCCCCCCCCCCC(=O)OCc1ccc(O)c(OC)c1 [VANILLYL LAURATE] | 19.4 | Non-toxic | 22 | 0.52 | Non-toxic
